Data: ChEMBL document CHEMBL3804761, “Synthesis of a stable and orally bioavailable englerin analogue” (Bioorg Med Chem Lett, 2016)

Assays:
Format in all cases: functional
[1] = Growth inhibition of human SF539 cells assessed as cell growth at 10 uM incubated for 48 hrs by sulforhodamine B assay relative to control; conditions: SF-539, 48 h, read-out: Activity
Outline: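 Single-dose screen in the NCI 60-cell-line panel at one final concentration of 10 µM. Two-day drug exposure with a sulforhodamine B endpoint. Values are growth percent for each cell line.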

[2] = test system: SK-MEL-28; test: Growth inhibition of human SK-MEL-28 cells assessed as cell growth at 10 uM incubated for 48 hrs by sulforhodamine B assay relative to control; conditions: SK-MEL-28, 48 h, read-out: Activity
Outline: (§1)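 Run in the standard NCI 60-cell-line screen. Cells were exposed to drug for two days, and the read-out was sulforhodamine B staining. Compound was tested at a single final concentration of 10 µM in every line, and results are reported as growth percent.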

[3] = test system: SK-MEL-5; test: Growth inhibition of human SK-MEL-5 cells assessed as cell growth at 10 uM incubated for 48 hrs by sulforhodamine B assay relative to control; conditions: SK-MEL-5, 48 h, read-out: Activity; outline: as §1
[4] = Growth inhibition of human UACC62 cells assessed as cell growth at 10 uM incubated for 48 hrs by sulforhodamine B assay relative to control; conditions: UACC-62, 48 h, read-out: Activity
Outline: (§2)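 NCI 60-cell line standard protocol, one-dose screen: single final concentration 10 µM, 2-day drug exposure, sulforhodamine B (SRB) endpoint; read-out is growth percent relative to untreated control.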

[5] = Growth inhibition of human SKOV3 cells assessed as cell growth at 10 uM incubated for 48 hrs by sulforhodamine B assay relative to control; conditions: SK-OV-3, 48 h, read-out: Activity; outline: as §1
[6] = test system: SN12C; test: Growth inhibition of human SN12C cells assessed as cell growth at 10 uM incubated for 48 hrs by sulforhodamine B assay relative to control; conditions: read-out: Activity; outline: as §1
[7] = Growth inhibition of human UO31 cells assessed as cell growth at 10 uM incubated for 48 hrs by sulforhodamine B assay relative to control; conditions: UO-31, 48 h, read-out: Activity; outline: as §2
[8] = test system: T47D; test: Growth inhibition of human T47D cells assessed as cell growth at 10 uM incubated for 48 hrs by sulforhodamine B assay relative to control; conditions: read-out: Activity; outline: as §2
[9] = test system: A549; test: Growth inhibition of human A549/ATCC cells assessed as cell growth at 10 uM incubated for 48 hrs by sulforhodamine B assay relative to control; conditions: A549, 48 h, read-out: Activity; outline: as §1
[10] = test system: NCI-H226; test: Growth inhibition of human NCI-H226 cells assessed as cell growth at 10 uM incubated for 48 hrs by sulforhodamine B assay relative to control; conditions: NCI-H226, 48 h, read-out: Activity; outline: as §1
[11] = test system: NCI-H460; test: Growth inhibition of human NCI-H460 cells assessed as cell growth at 10 uM incubated for 48 hrs by sulforhodamine B assay relative to control; conditions: NCI-H460, 48 h, read-out: Activity; outline: as §1
[12] = test system: NCI-H522; test: Growth inhibition of human NCI-H522 cells assessed as cell growth at 10 uM incubated for 48 hrs by sulforhodamine B assay relative to control; conditions: NCI-H522, 48 h, read-out: Activity; outline: as §1
[13] = test system: CCRF-CEM; test: Growth inhibition of human CCRF-CEM cells incubated for 48 hrs by sulforhodamine B assay
Outline: (§3)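 NCI 60-cell-line panel, standard protocol. Cells exposed to compound for two days, growth read by sulforhodamine B staining. Tested at five 10-fold dilutions, top concentration 100 µM, to give dose-response curves.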

[14] = Growth inhibition of human MOLT4 cells incubated for 48 hrs by sulforhodamine B assay; conditions: MOLT-4, 48 h; outline: as §3
[15] = Growth inhibition of human HOP62 cells incubated for 48 hrs by sulforhodamine B assay; conditions: HOP-62, 48 h; outline: as §3
[16] = Growth inhibition of human HOP92 cells incubated for 48 hrs by sulforhodamine B assay; conditions: HOP-92, 48 h; outline: as §3
[17] = test system: NCI-H226; test: Growth inhibition of human NCI-H226 cells incubated for 48 hrs by sulforhodamine B assay; conditions: NCI-H226, 48 h; outline: as §3
[18] = test system: NCI-H322M; test: Growth inhibition of human NCI-H322M cells incubated for 48 hrs by sulforhodamine B assay; outline: as §3
[19] = test system: NCI-H522; test: Growth inhibition of human NCI-H522 cells incubated for 48 hrs by sulforhodamine B assay; conditions: NCI-H522, 48 h; outline: as §3
[20] = Growth inhibition of human SNB19 cells incubated for 48 hrs by sulforhodamine B assay; conditions: SNB-19, 48 h
Outline: (§4)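 Tested in the standard NCI 60-cell-line protocol with two-day drug exposure and a sulforhodamine B endpoint. Compounds were first screened at a single final concentration of 10 µM, reported as growth percent. They were then run as five 10-fold dilutions starting from a high concentration of 100 µM to give dose-response curves.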

[21] = test system: SK-MEL-5; test: Growth inhibition of human SK-MEL-5 cells incubated for 48 hrs by sulforhodamine B assay; conditions: SK-MEL-5, 48 h; outline: as §3
[22] = Growth inhibition of human OVCAR4 cells incubated for 48 hrs by sulforhodamine B assay; conditions: OVCAR-4, 48 h; outline: as §3
[23] = Growth inhibition of human SKOV3 cells incubated for 48 hrs by sulforhodamine B assay; conditions: SK-OV-3, 48 h; outline: as §4
[24] = test system: A498; test: Growth inhibition of human A498 cells incubated for 48 hrs by sulforhodamine B assay; conditions: A498, 48 h
[25] = Growth inhibition of human RXF393 cells incubated for 48 hrs by sulforhodamine B assay; conditions: RXF 393, 48 h
Outline: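 Run in the NCI 60-cell-line protocol, with 2-day drug exposure and sulforhodamine B read-out. Dose-response testing used five 10-fold dilutions starting from a high concentration of 100 µM.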

[26] = Growth inhibition of human TK10 cells incubated for 48 hrs by sulforhodamine B assay; conditions: TK-10, 48 h; outline: as §4
[27] = Growth inhibition of human UO31 cells incubated for 48 hrs by sulforhodamine B assay; conditions: UO-31, 48 h; outline: as §4
[28] = Growth inhibition of human PC3 cells incubated for 48 hrs by sulforhodamine B assay; conditions: PC-3, 48 h; outline: as §3
[29] = read-out: pLC50 (the source's name) (converted)

Structure (SMILES): CC(C)[C@@]12C[C@@H](NC(=O)CF)[C@@](C)(O1)[C@@H]1CC[C@@H](C)[C@H]1[C@@H]2OC(=O)/C=C/c1ccccc1
- growth at 10 µM [1]: 87.9%
- growth at 10 µM [2]: 110%
- growth at 10 µM [3]: 110%
- growth at 10 µM [4]: 99.6%
- growth at 10 µM [5]: 91.3%
- growth at 10 µM [6]: 103%
- growth at 10 µM [7]: 91.1%
- growth at 10 µM [8]: 78.4%
- growth at 10 µM [9]: 94.4%
- growth at 10 µM [10]: 84.5%
- growth at 10 µM [11]: 104%
- growth at 10 µM [12]: 103%

Structure (SMILES): CC(C)[C@@]12C[C@@H](NC(=O)CO)[C@@](C)(O1)[C@@H]1CC[C@@H](C)[C@H]1[C@@H]2OC(=O)/C=C/c1ccccc1
- growth at 10 µM [1]: 97.2%
- growth at 10 µM [2]: 112%
- growth at 10 µM [3]: 90.6%
- growth at 10 µM [4]: 92.1%
- growth at 10 µM [5]: 101%
- growth at 10 µM [6]: 48.8%
- growth at 10 µM [7]: 57.2%
- growth at 10 µM [8]: 76.3%
- GI50 [13]: 14.1 µM
- CC50 [13, 29]: > 50.1 µM
- TGI ([13]; read-out: pTGI (converted)): > 50.1 µM
- GI50 [14]: 15.8 µM
- LC50 [14]: > 50.1 µM
- TGI ([14]; read-out: pTGI (converted)): > 50.1 µM
- GI50 [15]: 35.5 µM
- LC50 [15]: > 50.1 µM
- TGI ([15]; read-out: pTGI (converted)): > 50.1 µM
- GI50 [16]: 5.25 µM
- LC50 [16]: > 50.1 µM
- TGI ([16]; read-out: pTGI (converted)): 24 µM
- GI50 [17]: 25.1 µM
- LC50 [17]: > 50.1 µM
- TGI ([17]; read-out: pTGI (converted)): > 50.1 µM
- GI50 [18]: > 50.1 µM
- LC50 [18]: > 50.1 µM
- TGI ([18]; read-out: pTGI (converted)): > 50.1 µM
- GI50 [19]: 19.1 µM
- LC50 [19]: > 50.1 µM
- TGI ([19]; read-out: pTGI (converted)): > 50.1 µM
- GI50 [20]: 24.5 µM
- CC50 [20, 29]: > 50.1 µM
- TGI ([20]; read-out: pTGI (converted)): > 50.1 µM
- GI50 [21]: 12.9 µM
- LC50 [21]: > 50.1 µM
- TGI ([21]; read-out: pTGI (converted)): 42.7 µM
- GI50 [22]: 17.8 µM
- LC50 (concentration killing 50% of cells) [22]: > 50.1 µM
- TGI ([22]; read-out: pTGI (converted)): > 50.1 µM
- GI50 [23]: > 50.1 µM
- LC50 [23]: > 50.1 µM
- TGI ([23]; read-out: pTGI (converted)): > 50.1 µM
- LC50 [24]: 29.5 µM
- GI50 ([24]; read-out: GI50): 0.162 µM
- GI50 ([24]; read-out: pGI50 (converted)): 0.162 µM
- TGI ([24]; read-out: pTGI (converted)): 2.45 µM
- GI50 [25]: 2.09 µM
- CC50 [25, 29]: > 50.1 µM
- TGI ([25]; read-out: pTGI (converted)): 24.5 µM
- GI50 [26]: 28.8 µM
- CC50 [26, 29]: > 50.1 µM
- TGI ([26]; read-out: pTGI (converted)): > 50.1 µM
- GI50 [27]: 6.17 µM
- CC50 [27, 29]: > 50.1 µM
- TGI ([27]; read-out: pTGI (converted)): > 50.1 µM
- GI50 [28]: 11.7 µM
- CC50 [28, 29]: > 50.1 µM
- TGI ([28]; read-out: pTGI (converted)): > 50.1 µM
- growth at 10 µM [9]: 91.7%
- growth at 10 µM [10]: 90.8%
- growth at 10 µM [11]: 108%
- growth at 10 µM [12]: 76.9%
